Reference: ChEMBL document CHEMBL1811771, “Synthesis and antimycobacterial activities of non-purine analogs of 6-aryl-9-benzylpurines: Imidazopyridines, pyrrolopyridines, benzimidazoles, and indoles” (Bioorg Med Chem, 2011)
Converted amounts (≈) assume the structure as drawn.

Columns and labels:
[1] = system: Escherichia coli; test: Antimicrobial activity against Escherichia coli ATCC 25922 by broth microdilution method; type: functional
In short: (§1)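 Broth microdilution in cation-adjusted Mueller-Hinton broth against the QC strain, following the standard method for inoculum preparation and incubation. Samples were serially diluted twofold from 16 to 0.125, in triplicate, with DMSO as solvent and diluent. A gentamicin accuracy control was made up in water and diluted in broth. MIC was the lowest concentration giving complete growth inhibition, read by eye.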

[2] = system: Mycobacterium tuberculosis; test: Antimycobacterial activity against Mycobacterium tuberculosis H37Rv after 4 days by MABA assay; type: functional; conditions: 96 h
[3] = system: Staphylococcus aureus; test: Antimicrobial activity against Staphylococcus aureus ATCC 29213 by broth microdilution method; type: functional; in short: as §1
[4] = system: Mycobacterium tuberculosis; test: Antimycobacterial activity against Mycobacterium tuberculosis H37Rv at 128 uM after 4 days by MABA assay; type: functional
[5] = system: Vero; test: Cytotoxicity against african green monkey Vero cells; type: ADME, cell-based; conditions: Chlorocebus sabaeus
[6] = system: Vero; test: Cytotoxicity against african green monkey Vero cells at 128 uM; type: cell-based; conditions: chlorocebus sabaeus
[7] = system: Mycobacterium tuberculosis; test: Antimycobacterial activity against Mycobacterium tuberculosis H37Rv transfected with pFPCA-luxAB grown under anaerobic condition for 10 days followed by 24 hrs incubation under aerobic condition by LORA assay; type: functional
[8] = Selectivity index, ratio of EC50 for african green monkey VERO cells to MIC for Mycobacterium tuberculosis H37Rv; type: functional
[9] = system: Mycobacterium tuberculosis; test: Antimycobacterial activity against Mycobacterium tuberculosis H37Rv transfected with pFPCA-luxAB at 128 uM with pFPCA-luxAB grown under anaerobic condition for 10 days followed by 24 hrs incubation under aerobic condition by LORA assay; type: functional
[10] = system: Mycobacterium tuberculosis; test: Antimycobacterial activity against Mycobacterium tuberculosis H37Rv at 21 uM after 4 days by MABA assay; type: functional; conditions: 96 h

SMILES | MIC [1] | MIC [2] | MIC [3] | MIC [7] | other results
COc1ccc(Cn2ccc3c(-c4ccco4)cc(Cl)nc32)cc1 | > 16 µg/mL | > 128 µM | > 16 µg/mL | – | Activity [4]: 86%
COc1ccc(Cn2cnc3c(-c4ccco4)cc(Cl)nc32)cc1 | > 16 µg/mL | > 128 µM | > 16 µg/mL | – | Activity [4]: 37%
COc1ccc(Cn2cnc3c(-c4ccco4)nccc32)cc1 | > 16 µg/mL | 0.84 µM (≈ 0.256 µg/mL) | > 16 µg/mL | 80 µM (≈ 24.4 µg/mL) | IC50 [5]: > 128 µM; Activity [6]: 0%; Selectivity Index [8]: >150
COc1ccc(Cn2ccc3c(-c4ccco4)nccc32)cc1 | > 16 µg/mL | 1.4 µM (≈ 0.426 µg/mL) | > 16 µg/mL | 28 µM (≈ 8.52 µg/mL) | IC50 [5]: 12 µM; Selectivity Index [8]: 8.6
O=[N+]([O-])c1cn2c(n1)OC[C@@H](OCc1ccc(OC(F)(F)F)cc1)C2 [PRETOMANID] | – | 0.44 µM (≈ 0.158 µg/mL) | – | 3.11 µM (≈ 1.12 µg/mL) | –
COc1ccc(Cn2ccc3c(-c4ccco4)nc(Cl)cc32)cc1 | > 16 µg/mL | 0.09 µM (≈ 0.0305 µg/mL) | > 16 µg/mL | > 128 µM | Activity [9]: 53%; IC50 [5]: 58 µM; Selectivity Index [8]: 644
COc1ccc(Cn2ccc3c(-c4ccco4)cccc32)cc1 | > 16 µg/mL | > 21 µM | > 16 µg/mL | – | inhibition at 21 µM [10]: 0%
COc1ccc(Cn2ccc3c(-c4ccco4)ncnc32)cc1 | – | 0.16 µM (≈ 0.0489 µg/mL) | – | – | –
COc1ccc(Cn2cnc3c(-c4ccco4)ccnc32)cc1 | > 16 µg/mL | 63 µM (≈ 19.2 µg/mL) | > 16 µg/mL | – | –
COc1ccc(Cn2cnc3c(-c4ccco4)nc(Cl)cc32)cc1 | > 16 µg/mL | 0.16 µM (≈ 0.0544 µg/mL) | > 16 µg/mL | 48 µM (≈ 16.3 µg/mL) | IC50 [5]: > 128 µM; Activity [6]: 30%; Selectivity Index [8]: >800
COc1ccc(Cn2ccc3c(-c4ccco4)nc(Cl)nc32)cc1 | – | 0.08 µM (≈ 0.0272 µg/mL) | – | – | –
NNC(=O)c1ccncc1 [ISONIAZID] | – | 0.28 µM (≈ 0.0384 µg/mL) | – | > 128 µM | –
COc1ccc(Cn2cnc3c(-c4ccco4)cccc32)cc1 | > 16 µg/mL | 29 µM (≈ 8.83 µg/mL) | > 16 µg/mL | – | –
COc1ccc(Cn2cnc3c(-c4ccco4)nc(Cl)nc32)cc1 | – | 0.36 µM (≈ 0.123 µg/mL) | – | – | –
COc1ccc(Cn2ccc3c(-c4ccco4)ccnc32)cc1 | > 16 µg/mL | 44 µM (≈ 13.4 µg/mL) | > 16 µg/mL | – | –
CO[C@H]1/C=C/O[C@@]2(C)Oc3c(C)c(O)c4c(O)c(c(/C=N/N5CCN(C)CC5)c(O)c4c3C2=O)NC(=O)/C(C)=C\C=C\[C@H](C)[C@H](O)[C@@H](C)[C@@H](O)[C@@H](C)[C@H](OC(C)=O)[C@@H]1C [RIFAMPIN] | – | 0.09 µM (≈ 0.0741 µg/mL) | – | 0.97 µM (≈ 0.798 µg/mL) | –
COc1ccc(Cn2cnc3c(-c4ccco4)ncnc32)cc1 | – | 2.1 µM (≈ 0.643 µg/mL) | – | – | –
